Measurements as given in ChEMBL document CHEMBL1649441, “Potency and bactericidal activity of iclaprim against recent clinical gram-positive isolates” (2009).
Values after ≈ are worked out from the molar mass of the structure shown.

Legend:
Type in all cases: functional
Enterococcus faecium [1] = test: Antibacterial activity against Enterococcus faecium assessed as resistant isolates by CLSI broth microdilution method
Enterococcus faecalis [2] = test: Antibacterial activity against Enterococcus faecalis assessed as resistant isolates by CLSI broth microdilution method
Enterococcus faecium [3] = test: Antibacterial activity against Enterococcus faecium assessed as susceptible isolates by CLSI broth microdilution method
Enterococcus faecalis [4] = test: Antibacterial activity against Enterococcus faecalis assessed as susceptible isolates by CLSI broth microdilution method
Enterococcus faecalis [5] = test: Antibacterial activity against Enterococcus faecalis by CLSI broth microdilution method
Enterococcus faecium [6] = test: Antibacterial activity against Enterococcus faecium by CLSI broth microdilution method
[7] = test system: Streptococcus sp. 'group B'; test: Antibacterial activity against Beta-hemolytic Streptococcus group B assessed as resistant isolates by CLSI broth microdilution method
In short: (§1)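 Recent clinical isolates from skin/soft tissue, bloodstream and respiratory specimens. Tested by broth microdilution per CLSI M7-A7 and M100-S18, with the appropriate quality controls. The thymidine content of the test medium was assessed to rule out artifactual inhibition.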

[8] = test system: Streptococcus sp. 'group B'; test: Antibacterial activity against Beta-hemolytic Streptococcus group B assessed as susceptible isolates by CLSI broth microdilution method
In short: (§2)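 Clinical isolates from skin/soft tissue, bloodstream and respiratory specimens were tested by broth microdilution per CLSI M7-A7 and M100-S18, with quality controls. Values are the number of isolates inhibited at each concentration, or MIC / percent susceptible. Highest concentration tested was 8 µg/ml for iclaprim and trimethoprim-sulfamethoxazole, and 64 µg/ml for trimethoprim.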

[9] = test system: Streptococcus sp. 'group A'; test: Antibacterial activity against Beta-hemolytic Streptococcus group A assessed as resistant isolates by CLSI broth microdilution method; in short: as §1
[10] = test system: Streptococcus sp. 'group A'; test: Antibacterial activity against Beta-hemolytic Streptococcus group A assessed as susceptible isolates by CLSI broth microdilution method; in short: as §2
Staphylococcus aureus [11] = test: Antibacterial activity against Methicillin-sensitive Staphylococcus aureus assessed as susceptible isolates by CLSI broth microdilution method
Staphylococcus aureus [12] = test: Antibacterial activity against Methicillin-resistant Staphylococcus aureus assessed as resistant isolates by CLSI broth microdilution method
Staphylococcus aureus [13] = test: Antibacterial activity against Methicillin-resistant Staphylococcus aureus assessed as susceptible isolates by CLSI broth microdilution method
Staphylococcus aureus [14] = test: Antibacterial activity against Methicillin-sensitive Staphylococcus aureus assessed as resistant isolates by CLSI broth microdilution method
Staphylococcus aureus [15] = test: Antibacterial activity against Methicillin-sensitive Staphylococcus aureus by CLSI broth microdilution method
Staphylococcus aureus [16] = test: Antibacterial activity against Methicillin-resistant Staphylococcus aureus by CLSI broth microdilution method
[17] = test system: Streptococcus sp. 'group A'; test: Antibacterial activity against Beta-hemolytic Streptococcus group A by CLSI broth microdilution method; in short: as §2
[18] = test system: Streptococcus sp. 'group B'; test: Antibacterial activity against Beta-hemolytic Streptococcus group B by CLSI broth microdilution method; in short: as §2

`CC1(C)S[C@@H]2[C@H](NC(=O)[C@H](N)c3ccccc3)C(=O)N2[C@H]1C(=O)O` [AMPICILLIN] showed an Activity (Enterococcus faecium [1]) of 88.1%, an Activity (Enterococcus faecalis [2]) of 0% and an Activity (Enterococcus faecium [3]) of 11.9%. The Activity (Enterococcus faecalis [4]) was 100%, the MIC (Enterococcus faecalis [5]) was no more than 4 µg/mL and the MIC50 (Enterococcus faecalis [5]) was no more than 4 µg/mL. For the same compound, the MIC90 (Enterococcus faecalis [5]) was no more than 4 µg/mL, the MIC50 (Enterococcus faecium [6]) was greater than 16 µg/mL and the MIC90 (Enterococcus faecium [6]) was greater than 16 µg/mL.

Work on `CCC[C@@H]1C[C@@H](C(=O)N[C@@H]([C@H]2O[C@H](SC)[C@H](O)[C@@H](O)[C@H]2O)[C@H](C)Cl)N(C)C1` [CLINDAMYCIN] yielded an Activity [7] of 10.3%, an Activity [8] of 88.7% and an Activity [9] of 3.3%. The Activity [10] was 96.4%, the Activity (Staphylococcus aureus [11]) was 96.4% and the Activity (Staphylococcus aureus [12]) was 47%. The Activity (Staphylococcus aureus [13]) was 52.7%, the Activity (Staphylococcus aureus [14]) was 3.4% and the MIC50 (Staphylococcus aureus [15]) was no more than 0.12 µg/mL. The MIC90 (Staphylococcus aureus [15]) was no more than 0.12 µg/mL, the MIC90 (Staphylococcus aureus [16]) was greater than 4 µg/mL and the MIC [17] was no more than 0.12 µg/mL. For the same compound, the MIC50 [17] was no more than 0.12 µg/mL, the MIC90 [17] was no more than 0.12 µg/mL and the MIC [18] was no more than 0.12 µg/mL. The MIC50 [18] was no more than 0.12 µg/mL, the MIC90 [18] was greater than 4 µg/mL and the MIC50 (Enterococcus faecalis [5]) was greater than 4 µg/mL. It also gave an MIC90 (Enterococcus faecalis [5]) greater than 4 µg/mL, an MIC50 (Enterococcus faecium [6]) greater than 4 µg/mL and an MIC90 (Enterococcus faecium [6]) greater than 4 µg/mL.

For `CC[C@H]1OC(=O)[C@H](C)[C@@H](O[C@H]2C[C@@](C)(OC)[C@@H](O)[C@H](C)O2)[C@H](C)[C@@H](O[C@@H]2O[C@H](C)C[C@H](N(C)C)[C@H]2O)[C@](C)(O)C[C@@H](C)C(=O)[C@H](C)[C@@H](O)[C@]1(C)O` [ERYTHROMYCIN], the Activity (Enterococcus faecium [1]) was 84.5%, the Activity (Enterococcus faecalis [2]) was 52.9% and the Activity (Enterococcus faecium [3]) was 3%. The Activity (Enterococcus faecalis [4]) was 13.5%, the Activity [7] was 26% and the Activity [8] was 73%. The Activity [9] was 16.1%, the Activity (Staphylococcus aureus [11]) was 77.9% and the Activity (Staphylococcus aureus [12]) was 84.3%. The Activity (Staphylococcus aureus [13]) was 14.6%, the Activity (Staphylococcus aureus [14]) was 21.1% and the MIC50 (Staphylococcus aureus [15]) was 0.25 µg/mL (≈ 0.341 µM). For the same compound, the MIC90 (Staphylococcus aureus [15]) was greater than 4 µg/mL, the MIC50 (Staphylococcus aureus [16]) was greater than 4 µg/mL and the MIC [17] was no more than 0.12 µg/mL. For the same compound, the MIC50 [17] was no more than 0.12 µg/mL, the MIC90 [17] was greater than 4 µg/mL and the MIC50 [18] was no more than 0.12 µg/mL. It also gave an MIC90 [18] greater than 4 µg/mL, an MIC50 (Enterococcus faecalis [5]) greater than 4 µg/mL and an MIC90 (Enterococcus faecalis [5]) greater than 4 µg/mL. The MIC50 (Enterococcus faecium [6]) was greater than 4 µg/mL and the MIC90 (Enterococcus faecium [6]) was greater than 4 µg/mL.

In the case of `C[C@H]1COc2c(N3CCN(C)CC3)c(F)cc3c(=O)c(C(=O)O)cn1c23.C[C@H]1COc2c(N3CCN(C)CC3)c(F)cc3c(=O)c(C(=O)O)cn1c23.O` [LEVOFLOXACIN], the Activity (Enterococcus faecium [1]) is reported as 82.2%, the Activity (Enterococcus faecalis [2]) is reported as 34.2% and the Activity (Enterococcus faecium [3]) is reported as 14.2%. It also gave an Activity (Enterococcus faecalis [4]) of 65.2%, an Activity [7] of 0.5% and an Activity [8] of 99.5%. The Activity [9] was 0%, the Activity (Staphylococcus aureus [11]) was 94.2% and the Activity (Staphylococcus aureus [12]) was 82.4%. It also gave an Activity (Staphylococcus aureus [13]) of 16.8%, an Activity (Staphylococcus aureus [14]) of 5.6% and an MIC50 (Staphylococcus aureus [15]) of 0.25 µg/mL. It also gave an MIC90 (Staphylococcus aureus [15]) of 0.5 µg/mL, an MIC50 (Staphylococcus aureus [16]) greater than 4 µg/mL and an MIC90 (Staphylococcus aureus [16]) greater than 4 µg/mL. The MIC50 [17] was 0.5 µg/mL, the MIC90 [17] was 1 µg/mL and the MIC50 [18] was 0.5 µg/mL. The MIC90 [18] was 1 µg/mL, the MIC50 (Enterococcus faecalis [5]) was 1 µg/mL and the MIC90 (Enterococcus faecalis [5]) was greater than 4 µg/mL. For the same compound, the MIC50 (Enterococcus faecium [6]) was greater than 4 µg/mL and the MIC90 (Enterococcus faecium [6]) was greater than 4 µg/mL.

`CC(=O)NC[C@H]1CN(c2ccc(N3CCOCC3)c(F)c2)C(=O)O1` [LINEZOLID] showed an Activity (Enterococcus faecium [1]) of 0.7%, an Activity (Enterococcus faecalis [2]) of 0% and an Activity (Enterococcus faecium [3]) of 99.3%. It also gave an Activity (Enterococcus faecalis [4]) of 100%, an Activity [8] of 100% and an Activity [10] of 100%. The Activity (Staphylococcus aureus [11]) was 100%, the MIC50 (Staphylococcus aureus [15]) was 2 µg/mL (≈ 5.93 µM) and the MIC90 (Staphylococcus aureus [15]) was 2 µg/mL (≈ 5.93 µM). The MIC50 (Staphylococcus aureus [16]) was 2 µg/mL (≈ 5.93 µM), the MIC90 (Staphylococcus aureus [16]) was 2 µg/mL (≈ 5.93 µM) and the MIC50 [17] was 1 µg/mL (≈ 2.96 µM). For the same compound, the MIC90 [17] was 1 µg/mL (≈ 2.96 µM), the MIC50 [18] was 1 µg/mL (≈ 2.96 µM) and the MIC90 [18] was 1 µg/mL (≈ 2.96 µM). It also gave an MIC50 (Enterococcus faecalis [5]) of 1 µg/mL (≈ 2.96 µM), an MIC90 (Enterococcus faecalis [5]) of 2 µg/mL (≈ 5.93 µM) and an MIC50 (Enterococcus faecium [6]) of 1 µg/mL (≈ 2.96 µM). The MIC90 (Enterococcus faecium [6]) was 2 µg/mL (≈ 5.93 µM).

Work on `CC1(C)S[C@@H]2[C@H](NC(=O)Cc3ccccc3)C(=O)N2[C@H]1C(=O)O` [PENICILLIN G] yielded an Activity [8] of 100%, an Activity [10] of 100% and an MIC [17] of no more than 0.06 µg/mL. The MIC50 [17] was no more than 0.06 µg/mL, the MIC90 [17] was no more than 0.06 µg/mL and the MIC [18] was no more than 0.06 µg/mL. For the same compound, the MIC50 [18] was no more than 0.06 µg/mL and the MIC90 [18] was no more than 0.06 µg/mL.

In the case of `CN(C)[C@@H]1C(O)=C(C(N)=O)C(=O)[C@@]2(O)C(O)=C3C(=O)c4c(O)cccc4[C@@](C)(O)[C@H]3C[C@@H]12` [TETRACYCLINE], the Activity (Enterococcus faecium [1]) is reported as 32%, the Activity (Enterococcus faecalis [2]) is reported as 71.3% and the Activity (Enterococcus faecium [3]) is reported as 67.3%. For the same compound, the Activity (Enterococcus faecalis [4]) was 28.4%, the Activity [7] was 77.9% and the Activity [8] was 21.6%. The Activity [9] was 9.6%, the Activity [10] was 90.2% and the Activity (Staphylococcus aureus [11]) was 95.8%. It also gave an Activity (Staphylococcus aureus [12]) of 12.8%, an Activity (Staphylococcus aureus [13]) of 86.5% and an Activity (Staphylococcus aureus [14]) of 4%. For the same compound, the MIC50 (Staphylococcus aureus [15]) was no more than 0.5 µg/mL, the MIC90 (Staphylococcus aureus [15]) was no more than 0.5 µg/mL and the MIC90 (Staphylococcus aureus [16]) was greater than 16 µg/mL. For the same compound, the MIC [17] was no more than 0.5 µg/mL, the MIC50 [17] was no more than 0.5 µg/mL and the MIC90 [17] was no more than 0.5 µg/mL. It also gave an MIC50 [18] greater than 16 µg/mL, an MIC90 [18] greater than 16 µg/mL and an MIC50 (Enterococcus faecalis [5]) greater than 16 µg/mL. The MIC90 (Enterococcus faecalis [5]) was greater than 16 µg/mL, the MIC (Enterococcus faecium [6]) was no more than 0.5 µg/mL and the MIC50 (Enterococcus faecium [6]) was no more than 0.5 µg/mL. The MIC90 (Enterococcus faecium [6]) was greater than 16 µg/mL.

`CN[C@H](CC(C)C)C(=O)N[C@H]1C(=O)N[C@@H](CC(N)=O)C(=O)N[C@H]2C(=O)N[C@H]3C(=O)N[C@H](C(=O)N[C@H](C(=O)O)c4cc(O)cc(O)c4-c4cc3ccc4O)[C@H](O)c3ccc(c(Cl)c3)Oc3cc2cc(c3O[C@@H]2O[C@H](CO)[C@@H](O)[C@H](O)[C@H]2O[C@H]2C[C@](C)(N)[C@H](O)[C@H](C)O2)Oc2ccc(cc2Cl)[C@H]1O` [VANCOMYCIN] showed an Activity (Enterococcus faecium [1]) of 43.2%, an Activity (Enterococcus faecalis [2]) of 1.9% and an Activity (Enterococcus faecium [3]) of 55.8%. It also gave an Activity (Enterococcus faecalis [4]) of 97.7%, an Activity [8] of 100% and an Activity [10] of 100%. For the same compound, the Activity (Staphylococcus aureus [11]) was 100%, the Activity (Staphylococcus aureus [12]) was 0% and the Activity (Staphylococcus aureus [13]) was 100%. The Activity (Staphylococcus aureus [14]) was 0%, the MIC50 (Staphylococcus aureus [15]) was 1 µg/mL (≈ 0.69 µM) and the MIC90 (Staphylococcus aureus [15]) was 1 µg/mL (≈ 0.69 µM). The MIC50 (Staphylococcus aureus [16]) was 1 µg/mL (≈ 0.69 µM), the MIC90 (Staphylococcus aureus [16]) was 1 µg/mL (≈ 0.69 µM) and the MIC [17] was no more than 0.5 µg/mL. It also gave an MIC50 [17] of no more than 0.5 µg/mL, an MIC90 [17] of no more than 0.5 µg/mL and an MIC [18] of no more than 0.5 µg/mL. It also gave an MIC50 [18] of no more than 0.5 µg/mL, an MIC90 [18] of no more than 0.5 µg/mL and an MIC50 (Enterococcus faecalis [5]) of 1 µg/mL (≈ 0.69 µM). It also gave an MIC90 (Enterococcus faecalis [5]) of 2 µg/mL (≈ 1.38 µM), an MIC50 (Enterococcus faecium [6]) of 1 µg/mL (≈ 0.69 µM) and an MIC90 (Enterococcus faecium [6]) greater than 16 µg/mL.
